Bioassay records deposited in PubChem by several laboratories.
An excerpt weighted towards active compounds, which were near 1.3% of everything screened.
GRK2 aptamer HTS = human GRK2 inhibition via aptamer displacement | 330,000 compounds, 0.59% hits | bead flow cytometry, FAM-aptamer displacement from GRK2 | AID 488847 | inhibition of aptamer binding, % at 10 µM | P25098;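 active = inhibition of aptamer binding above 40%, roughly 3 SD of noise, on plates passing a quality check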;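 also: median bead fluorescence of bound FAM aptamer so fluorescent compounds give negative values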
Target sequence (P25098 whole entry, looked up): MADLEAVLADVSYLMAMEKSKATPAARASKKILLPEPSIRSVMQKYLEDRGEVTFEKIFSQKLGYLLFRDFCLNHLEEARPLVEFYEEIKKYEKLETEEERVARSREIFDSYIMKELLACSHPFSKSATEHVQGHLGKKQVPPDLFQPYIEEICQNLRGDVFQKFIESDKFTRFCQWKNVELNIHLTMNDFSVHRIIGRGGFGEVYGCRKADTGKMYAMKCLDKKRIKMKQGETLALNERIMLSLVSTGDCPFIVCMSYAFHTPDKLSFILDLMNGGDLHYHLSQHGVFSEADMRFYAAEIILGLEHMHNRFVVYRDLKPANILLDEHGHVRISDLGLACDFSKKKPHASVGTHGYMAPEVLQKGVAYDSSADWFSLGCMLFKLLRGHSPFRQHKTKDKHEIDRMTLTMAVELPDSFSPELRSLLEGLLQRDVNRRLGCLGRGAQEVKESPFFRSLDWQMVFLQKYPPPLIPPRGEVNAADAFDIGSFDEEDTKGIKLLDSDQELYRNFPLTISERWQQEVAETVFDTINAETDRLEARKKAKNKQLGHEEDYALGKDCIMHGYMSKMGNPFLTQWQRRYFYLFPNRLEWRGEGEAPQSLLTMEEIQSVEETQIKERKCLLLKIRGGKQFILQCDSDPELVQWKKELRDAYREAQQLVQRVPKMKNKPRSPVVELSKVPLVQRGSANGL
EBV gp42 inh = blocks Epstein-Barr virus glycoprotein 42 binding; Q1HVG2; AID 1085; Fluorescence polarization binding assay, mP read-out; 220,000 compounds, 0.42% hits; inhibition, % (tested at 21.74 µM); in the data active = inhibition above about 50%
T cell modulator = T cell immune modulation candidate | 2C CD8+ T cell-vesicle binding, flow cytometry; stronger effect = lower value | 330,000 compounds, 0.068% hits | response (vesicle binding), % at 7 µM | AID 2052;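 active = response, share of CD8 T cells binding vesicles, and their 90th percentile fluorescence all below set limits, cut at about 80% in these data, passing the limit was not always enough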;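 also: values below 100% mean blocked vesicle binding to the CD8+ T cells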
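incubation = binding step 1.5 h, 37 °C, antibody labelling 20 min, ice | test system = 2C mouse CD8+ T cells | read-out basis = percent CD8+ FL2 mean versus row control | controls = Peptide-free naked vesicles (low) and QL9 vesicles with 0.7% DMSO vehicle (high) | detection = flow cytometry of vesicle-bound cells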
LANA DNA inh = blocks KSHV LANA C-terminal domain binding to DNA; AID 504423; inhibition, % at 9 µM; 340,000 compounds, 0.078% hits; MBP-C-LANA/FAM-LBS DNA binding, fluorescence polarization;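 active = highest replicate inhibition at or above 60% at 9 µM, even if other replicates fall short; inactive = all replicates below 60% inhibition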
MEX-5 binding = C. elegans MEX-5 TCR-2 RNA binding activity | 300,000 compounds, 0.38% hits | MEX-5/FITC-TCR2 RNA binding, fluorescence polarization; stronger effect = lower value | Q9XUB2 | activity score (negative = inhibition of binding), % at 10 µM;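 active = inhibition past about -25% in most replicates, and total fluorescence under double the plate's negative control median, limit read from the data; inconclusive = replicates evenly split on the limit, or fluorescence at least double controls; inactive = too little inhibition in most replicates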
Keap1 Nrf2 FP = inhibitors of human Keap1-Nrf2 protein-protein interaction; Q14145; inhibition, % at 9.4 µM; Keap1 Kelch-Nrf2 peptide fluorescence polarization, 1536-well; 340,000 compounds, 0.15% hits; in the data active = inhibition above about 12%; inconclusive = no clear call, values can overlap the other calls; inactive = below about 7.3%;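 also: human Keap1 Kelch domain with fluorescein labeled Nrf2 9mer peptide probe; higher means more block of Keap1 binding to Nrf2 peptide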
Of the large screens only hits and unclear results are named; the others gave an inactive call.

COc1cc(-c2csc(C)n2)ccc1O	none
O=C1OC2(c3ccccc31)c1cc(I)c(O)c(I)c1Oc1c2cc(I)c(O)c1I	GRK2 aptamer HTS 76.0 (no result: EBV gp42 inh, LANA DNA inh, MEX-5 binding, Keap1 Nrf2 FP)
Oc1ccc(-c2cnns2)c(O)c1	MEX-5 binding -61.4
O=C(NCc1ccccc1)C1CCC(CNS(=O)(=O)c2cccs2)CC1 (stereo unspecified)	none (no result: EBV gp42 inh)
O=C(NCCCn1ccnc1)c1ccc(OCC(F)(F)F)cc1	none (no result: EBV gp42 inh)
C=CCn1cc(/C=C/c2cc[n+](C)cc2)c2ccccc21	MEX-5 binding inconclusive (no result: EBV gp42 inh)
Cc1cc(O)c(Oc2cc(C)cc(O)c2O)c(O)c1	MEX-5 binding -49
CSC(=NC(C)c1ccccc1)NS(=O)(=O)c1cccs1 (stereo unspecified)	none
COc1ccc(NS(=O)(=O)c2ccc(Cl)s2)cn1	EBV gp42 inh 57
C=CCn1c(=O)/c(=C/c2cc(OC)c(OC)c(OC)c2)s/c1=C(/C#N)c1nc2ccccc2n1C	EBV gp42 inh 95.9, MEX-5 binding inconclusive, Keap1 Nrf2 FP 29.9
COc1ccc(CN(C)S(=O)(=O)c2nnc(NC(=O)c3ccccc3Br)s2)cc1	none (no result: EBV gp42 inh)
Cc1oc(-c2ccccc2F)nc1CN1CCC(C(=O)NCc2cccnc2)CC1	none
COC(=O)C1=NN(C(=O)c2ccc(C)cc2)C(O)(c2ccc(Cl)cc2)C1 (stereo unspecified)	MEX-5 binding -39.5 (no result: LANA DNA inh, Keap1 Nrf2 FP)
CCCC1OC23CCCCC2C(C#N)(C(=N)O3)C1(C#N)C#N (stereo unspecified)	none
O=C1C(=O)N(CCCn2ccnc2)C(c2ccc([N+](=O)[O-])cc2)/C1=C(\O)c1ccc2c(c1)OCCO2 (stereo unspecified)	T cell modulator 0.0 (no result: EBV gp42 inh, MEX-5 binding)
O=C(NCc1ccc2c(c1)OCO2)c1ccc(Br)cc1	none (no result: EBV gp42 inh)
COC(=O)c1c(NC(=O)COC(=O)CNC(=O)C2CCCCC2)sc(C)c1C	none
O=C(O)Cc1sc(-c2ccccc2)nc1-c1ccccc1	none
COc1ccc(OC)c(-c2c3cc(O)c(=O)cc-3oc3cc(O)c(O)cc23)c1	EBV gp42 inh 168.4, LANA DNA inh 166.6, Keap1 Nrf2 FP active (no result: MEX-5 binding)
CCOc1ccc(NC(=O)CN(C)C(=O)c2cccnc2Sc2ccc(C)cc2C)cc1OCC	none (no result: GRK2 aptamer HTS, EBV gp42 inh, T cell modulator, MEX-5 binding)
CSc1nnc(-c2ccc(O)cc2)n1C	none
Cc1ccccc1-c1oc(C)c(C)[n+]1[O-]	none
CCOc1ccc(C2C=C(c3ccc(F)cc3)Nc3ncnn32)cc1 (stereo unspecified)	EBV gp42 inh 53
Cc1n[nH]c(=S)c2nn(-c3cccc(Cl)c3)c(C)c12	MEX-5 binding -32 (no result: GRK2 aptamer HTS, T cell modulator, LANA DNA inh, Keap1 Nrf2 FP)
Cc1ccc(C)n1/N=C1/NC(=O)CS1	LANA DNA inh 87
COc1cc(NC(=S)NCCCO)c(OC)cc1Cl	GRK2 aptamer HTS 42.0
CCOC(=O)c1cc(NC(=O)Nc2ccccc2OC)c(C)nc1C	none
CCN(CC)C(=O)c1sc2nc(-c3cccs3)cc(-c3cccs3)c2c1N	MEX-5 binding -33
COc1ccc2cc(CCNC(=O)CCc3ccccc3)c(=O)[nH]c2c1	none (no result: EBV gp42 inh)
COc1ccc(S(=O)(=O)Nc2cc(Sc3ncn[nH]3)c(O)c3ccccc23)cc1	none (no result: GRK2 aptamer HTS, T cell modulator, LANA DNA inh, MEX-5 binding, Keap1 Nrf2 FP)
Cc1nc2ccccc2c(=O)n1/N=C/c1ccc(O)c(O)c1O	MEX-5 binding -52 (no result: EBV gp42 inh)
COc1ccc(OC)c(N=Cc2c(O)c3ccccc3oc2=O)c1	MEX-5 binding -29.3 (no result: EBV gp42 inh)
Cc1ncoc1C(=O)N1CCCC(CCC(=O)NCc2ccc(F)c(F)c2)C1 (stereo unspecified)	none
CN1C(=O)/C(=C2\SC(=S)N(CCCCCC(=O)O)C2=O)c2ccccc21	EBV gp42 inh 72.8
COc1cc(CCC(=O)N2CCN(c3ncccn3)CC2)cc(OC)c1OC	EBV gp42 inh 86
CCOC(=O)Cc1csc(NC(=O)c2sc3nc4ccc(CC)cc4cc3c2N)n1	none
Cc1ccc(S(=O)(=O)N2[C@@H](c3ccccc3)C(C(=O)O)=CC[C@H]2c2ccc(Cl)cc2)cc1	none (no result: EBV gp42 inh, MEX-5 binding)
CCN1C(C)=CC(=O)[C@@H](O)[C@H]1c1ccccc1Br	none (no result: GRK2 aptamer HTS, EBV gp42 inh, T cell modulator, MEX-5 binding)
COc1ccccc1CNC(=O)COC(=O)c1cc(C)nc2ccccc12	none (no result: EBV gp42 inh, MEX-5 binding)
CCCOC(=S)N/C(=N\S(=O)(=O)c1ccccc1)c1ccccc1	none
Cc1cc(C)c([N+](=O)[O-])cc1NC(=O)CCS(=O)(=O)c1ccccc1	none
Cc1ccc(CSc2nnc(SCC(=O)N/N=C/C=C/c3ccco3)s2)cc1	GRK2 aptamer HTS 83.0
COc1ccc2nc(N3CCCCC3)c(C#N)cc2c1	EBV gp42 inh 58
O=C(CN1C(=O)/C(=C/c2ccco2)SC1=S)Nc1ccc(C(=O)O)c(O)c1	LANA DNA inh 108, MEX-5 binding -28 (no result: EBV gp42 inh)
Cc1ccc(S(=O)(=O)Nc2ccccc2C=Nc2cccc(C)c2C)cc1	T cell modulator 0.0
CN(C)c1ccc(/C=C/C(=O)c2cccc(Br)c2)cc1	EBV gp42 inh 144, MEX-5 binding inconclusive
Cc1nnc(NC(=O)c2sc3nc(-c4cccs4)cc(C(F)(F)F)c3c2N)s1	none
CC(=O)Nc1ccc(NC(=O)C(C)OC(=O)[C@@H]2CCCN2C(=O)c2cccs2)cc1 (stereo partly specified)	T cell modulator 64.9 (no result: EBV gp42 inh, MEX-5 binding)
O=C1c2ccccc2C(=O)N1/N=C/c1ccc(O)c(O)c1O	MEX-5 binding -53 (no result: GRK2 aptamer HTS, T cell modulator)
Cc1c(NS(=O)(=O)c2cccc(C(=O)N3CCC(C)CC3)c2)c(=O)n(-c2ccccc2)n1C	none (no result: EBV gp42 inh, MEX-5 binding)
CC1C2(C)OC(=N)C(C#N)(C(C)O2)C1(C#N)C#N (stereo unspecified)	MEX-5 binding -30
Cc1cc(/C=C2\SC(=S)N(Cc3ccco3)C2=O)c(C)n1-c1cccnc1	EBV gp42 inh 122, MEX-5 binding -62 (no result: GRK2 aptamer HTS, T cell modulator)
COc1ccc(C(C2C(=O)CC(C)(C)CC2=O)C2C(=O)CC(C)(C)CC2=O)cc1CO	none (no result: EBV gp42 inh)
O=C(N/N=C/c1ccc(OC(=O)c2ccccc2Cl)cc1)c1cc(O)cc(O)c1	GRK2 aptamer HTS 55.0 (no result: EBV gp42 inh)
O=c1oc2c(O)c(O)cc3c(=O)oc4c(O)c(O)cc1c4c23	GRK2 aptamer HTS 84, EBV gp42 inh 86, LANA DNA inh 127 (no result: MEX-5 binding)
Cc1ccc(C(=O)OCC(=O)NCCc2ccc(S(N)(=O)=O)cc2)o1	none (no result: EBV gp42 inh, MEX-5 binding)
CC(=O)NN1C(=O)c2ccccc2NC1c1ccccn1 (stereo unspecified)	none
CCOc1ccc2nc3cc(NCc4ccc(OC)cc4)ccc3c(N)c2c1	MEX-5 binding -33 (no result: EBV gp42 inh)
